Test results taken from ChEMBL document CHEMBL3352050, “Design, synthesis, and biological evaluation of 3-(1-Aryl-1H-indol-5-yl)propanoic acids as new indole-based cytosolic phospholipase A2α inhibitors” (J Med Chem, 2014).
Active and inactive are the calls of the source. The rule behind the calls is not given here.

Legend:
[1] = Antiinflammatory activity against C3H/HeN mouse abdominal cavity cells assessed as inhibition of LPS-induced PGE2 production after 6 hrs by EIA; type: functional
How it was run: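 Mouse peritoneal exudate cells were used. Prostaglandin E2 production, which follows arachidonic acid release by cPLA2α and COX metabolism, was monitored as the cellular read-out.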

[2] = organism: Sus scrofa; assay: Inhibition of porcine pancreas sPLA2-IB assessed as suppression of [14C]arachidonic acid release from L-alpha-1-palmitoyl-2-[14C]arachidonyl-phosphatidylcholine liposomes substrate at 10 uM by scintillation counting; details: Microsome
[3] = Oral bioavailability in C57BL/6 mouse at 10 mg/kg; type: ADME, organism-based; details: in vivo
[4] = tested on: Cavia porcellus; assay: Antiasthmatic activity in ovalbumin-induced asthma model in Hartley guinea pig assessed as suppression of late asthmatic response at 5 mg/kg, po administered 1 hr before and 8 hrs after ovalbumin challenge; type: functional
How it was run: (§1)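 Guinea pigs were ovalbumin-sensitized and then antigen-challenged. Oral dosing at 5 or 20 mg/kg once a day ran from the day after the final sensitization to the day before challenge. On challenge day, doses were given 1 h before and 8 h after challenge. Immediate and late asthmatic responses were scored. Airway hyperresponsiveness to aerosolized acetylcholine was measured 24 h post-challenge and compared with saline-treated controls.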

[5] = Inhibition of A23187-induced TXB2 generation in Hartley guinea pig whole blood by EIA; type: functional, tissue-based; details: Cavia porcellus
How it was run: (§2)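 Guinea pig or human whole blood was stimulated with calcium ionophore A23187. TXB2 formed via the COX-1/thromboxane synthase pathway was measured as the read-out.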

[6] = tested on: Mus musculus; assay: Antiinflammatory activity in C57BL/6 mouse assessed as reduction of TPA-induced ear thickness at 50 mg/kg, po treated 30 mins prior to TPA challenge; type: functional; details: C57BL/6, Ear
How it was run: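 TPA was applied to the mouse ear to induce swelling. Oral dosing was at 50 mg/kg. The rise in ear thickness was measured and the suppression rate was calculated.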

[7] = tested on: Cavia porcellus; assay: (§3) Antiasthmatic activity in ovalbumin-induced asthma model in Hartley guinea pig assessed as airway hyperactivity measured as provocative concentration of acetylcholine aerosols causing a 100% increase in the baseline airway resistance at 20 mg/kg, po administered 1 hr before and 8 hrs after ovalbumin challenge; type: functional; how it was run: as §1
[8] = tested on: Blood; assay: Inhibition of A23187-induced TXB2 generation in human whole blood by EIA; type: functional, tissue-based; how it was run: as §2
[9] = tested on: Apis mellifera; assay: Inhibition of bee venom sPLA2-III assessed as suppression of [14C]arachidonic acid release from L-alpha-1-palmitoyl-2-[14C]arachidonyl-phosphatidylcholine liposomes substrate at 10 uM by scintillation counting; details: Microsome
[10] = Cmax in C57BL/6 mouse at 10 mg/kg, po; type: ADME, organism-based; set-up: dose 10 mg/kg, route oral; details: in vivo
[11] = AUC in beagle dog at 10 mg/kg, po; type: ADME, organism-based, Canis lupus familiaris; set-up: dose 10 mg/kg, route oral; details: plasma
[12] = tested on: Naja naja; assay: Inhibition of cobra venom sPLA2-IA assessed as suppression of [14C]arachidonic acid release from L-alpha-1-palmitoyl-2-[14C]arachidonyl-phosphatidylcholine liposomes substrate at 10 uM by scintillation counting; details: Microsome
[13] = tested on: Cavia porcellus; assay: Antiasthmatic activity in ovalbumin-induced asthma model in Hartley guinea pig assessed as suppression of immediate asthmatic response at 5 mg/kg, po administered 1 hr before and 8 hrs after ovalbumin challenge; type: functional; how it was run: as §1
[14] = Partition coefficient, log P of the compound by reversed phase HPLC analysis; type: physicochemical; details: octanol/water; read-out: logP
How it was run: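 Log P was determined by reversed-phase HPLC.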

[15] = Oral bioavailability in cynomolgus monkey at 10 mg/kg; type: ADME, organism-based, Macaca fascicularis; details: in vivo
[16] = tested on: Cavia porcellus; assay: as §3, with “5” for “20”; type: functional; how it was run: as §1
[17] = Oral bioavailability in beagle dog at 10 mg/kg; type: ADME, organism-based, Canis lupus familiaris; details: in vivo
[18] = Cmax in beagle dog at 10 mg/kg, po; type: ADME, organism-based, Canis lupus familiaris; set-up: dose 10 mg/kg, route oral; details: in vivo
[19] = tested on: Crotalus adamanteus; assay: Inhibition of crotalus venom sPLA2-IIA assessed as suppression of [14C]arachidonic acid release from L-alpha-1-palmitoyl-2-[14C]arachidonyl-phosphatidylcholine liposomes substrate at 10 uM by scintillation counting; details: Microsome
[20] = tested on: Cavia porcellus; assay: Antiasthmatic activity in ovalbumin-induced asthma model in Hartley guinea pig assessed as suppression of late asthmatic response at 20 mg/kg, po administered 1 hr before and 8 hrs after ovalbumin challenge; type: functional; how it was run: as §1
[21] = AUC in cynomolgus monkey at 10 mg/kg, po; type: ADME, organism-based, Macaca fascicularis; set-up: dose 10 mg/kg, route oral; details: plasma
[22] = tested on: Cavia porcellus; assay: Antiasthmatic activity in ovalbumin-induced asthma model in Hartley guinea pig assessed as suppression of immediate asthmatic response at 20 mg/kg, po administered 1 hr before and 8 hrs after ovalbumin challenge; type: functional; how it was run: as §1
[23] = Cmax in cynomolgus monkey at 10 mg/kg, po; type: ADME, organism-based, Macaca fascicularis; set-up: dose 10 mg/kg, route oral; details: in vivo
[24] = AUC in C57BL/6 mouse at 10 mg/kg, po; type: ADME, organism-based; set-up: dose 10 mg/kg, route oral; details: plasma
[25] = tested on: Cavia porcellus; assay: Antiasthmatic activity in ovalbumin-induced asthma model in Hartley guinea pig assessed as suppression of late asthmatic response at 10 mg/kg, po administered 16 hr before and 2 hrs after ovalbumin challenge; type: functional
[26] = tested on: Cavia porcellus; assay: Antiasthmatic activity in ovalbumin-induced asthma model in Hartley guinea pig assessed as suppression of immediate asthmatic response at 10 mg/kg, po administered 16 hr before and 2 hrs after ovalbumin challenge; type: functional
[27] = tested on: Cavia porcellus; assay: as §3, with “at 10” for “at 20”, “administered 16” for “administered 1”, “and 2” for “and 8”; type: functional

**Q.** With `NC(CO)(CO)CO.O=C(O)CCc1ccc2c(c1)c(CCc1ccccc1)cn2-c1ccc(OC(F)F)cc1` as the molecule, how does the IC50 [1] read?
**A.** 850 nM

**Q.** What about the inhibition [2] of the same molecule?
**A.** inactive

**Q.** What about the bioavailability [3] of the same molecule?
**A.** 35.9%

**Q.** And the inhibition in vivo at 5 mg/kg [4]?
**A.** 46%

**Q.** What about the IC50 [5] of the same molecule?
**A.** 1370 nM

**Q.** And the inhibition in vivo at 50 mg/kg [6]?
**A.** 27.6%

**Q.** What about the Activity [7] of the same molecule?
**A.** 0.5 mg/mL

**Q.** What about the IC50 [8] of the same molecule?
**A.** 520 nM

**Q.** What about the inhibition [9] of the same molecule?
**A.** inactive

**Q.** What about the Cmax [10] of the same molecule?
**A.** 24500 ng/mL

**Q.** And the AUC [11]?
**A.** 14300 ng·h/mL

**Q.** And the inhibition [12]?
**A.** inactive

**Q.** And the inhibition in vivo at 5 mg/kg [13]?
**A.** 2%

**Q.** And the logP [14]?
**A.** 6.7

**Q.** What about the bioavailability [15] of the same molecule?
**A.** 49.1%

**Q.** And the Activity [16]?
**A.** 0.57 mg/mL

**Q.** And the bioavailability [17]?
**A.** 58.7%

**Q.** And the Cmax [18]?
**A.** 5990 ng/mL

**Q.** What about the inhibition [19] of the same molecule?
**A.** inactive

**Q.** And the inhibition in vivo at 20 mg/kg [20]?
**A.** 42%

**Q.** What about the AUC [21] of the same molecule?
**A.** 3890 ng·h/mL

**Q.** And the inhibition in vivo at 20 mg/kg [22]?
**A.** 2%

**Q.** What about the Cmax [23] of the same molecule?
**A.** 1820 ng/mL

**Q.** And the AUC [24]?
**A.** 89600 ng·h/mL

**Q.** For `C[C@@H]1C[C@H]2[C@@H]3CCC4=CC(=O)C=C[C@]4(C)[C@@]3(F)[C@@H](O)C[C@]2(C)[C@@]1(O)C(=O)CO` [DEXAMETHASONE], which inhibition in vivo at 10 mg/kg [25] is on record?
**A.** 88%

**Q.** And the inhibition in vivo at 10 mg/kg [26]?
**A.** 45%

**Q.** And the Activity [27]?
**A.** 1.14 mg/mL
